The subject of assay [1] is Mus musculus. The assay can be described thus: Increase in life span of mice bearing L1210 leukemia after administration of 42 […] compound. Format: functional. In short, it runs like this: (§1)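 In vivo antitumor test in mice bearing L1210 leukemia, read out as increase in life span (ILS). Body weight was monitored. The optimal dose was defined as the dose giving the best antitumor efficacy with body weight loss ≤15%.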

Assay [2] deals with Mus musculus. The assay can be described thus: Number of mice bearing L1210 leukemia that survived after 30 days, after administration of 70 […] compound. Format: functional. In short, it runs like this: as §1
Assay [3] relates to Mus musculus. The experiment in a line: Weight change in mice bearing L1210 leukemia after administration of 42 […] compound. Type of assay: functional.
The subject of assay [4] is Mus musculus. The experiment in a line: Number of mice bearing L1210 leukemia that survived after 30 days, after administration of 25 […] compound. Format: functional. In short, it runs like this: as §1
Assay [5] relates to Mus musculus. The assay can be described thus: Days until first mouse died treated with 100 […] compound. Format: functional. In short, it runs like this:
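Delayed-toxicity study in non-tumor-bearing BDF1 mice: single ip dose given on day 0, then animals observed for up to 180 days. Recorded the day the first mouse died and the number of mice alive on day 180, with 6–8 mice per group.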

The subject of assay [6] is Mus musculus. The assay can be described thus: Number of mice surviving on day 180 treated with 100 […] compound; 4/8. Type of assay: functional, organism-based.
In assay [7] the test system is Mus musculus. The experiment in a line: Increase in life span of mice bearing L1210 leukemia after administration of 25 […] compound. Format: functional. In short, it runs like this: as §1
For another assay, the system named is L1210. The experiment in a line: Compound was tested in vitro against L1210 leukemia cells. Type of assay: functional, cell-based. The settings on record: Mus musculus. In short, it runs like this: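 L1210 murine leukemia cells exposed to drug for 48 h; IC50 reported in nM.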
The test system of assay [8] is Mus musculus. The experiment in a line: Number of mice bearing L1210 leukemia that survived after 30 days, after administration of 42 µg/kg compound.
Assay [9] concerns Mus musculus. The experiment in a line: Weight change in mice bearing L1210 leukemia after administration of 25 […] compound. Format: functional.
Assay [10] deals with Mus musculus. The assay can be described thus: Weight change in mice bearing L1210 leukemia after administration of 70 […] compound. Type of assay: functional.
Assay [11] relates to Mus musculus. The assay can be described thus: Increase in life span of mice bearing L1210 leukemia after administration of 70 […] compound; toxic. On the set-up: dose 70 […]. Type of assay: functional, organism-based.
Assay [12] relates to Mus musculus. The assay can be described thus: Increase in life span of mice bearing L1210 leukemia after administration of 100 […] compound. Format: functional. In short, it runs like this: as §1
The subject of assay [13] is Mus musculus. The assay can be described thus: Weight change in mice bearing L1210 leukemia after administration of 45 […] compound. Format: functional.
Assay [14] has as its system Mus musculus. The assay can be described thus: Number of mice bearing L1210 leukemia that survived after 30 days, after administration of 45 µg/kg compound.
In assay [15] the test system is Mus musculus. The experiment in a line: Increase in life span of mice bearing L1210 leukemia after administration of 67 […] compound. Type of assay: functional. In short, it runs like this: as §1
The test system of assay [16] is Mus musculus. The experiment in a line: Number of mice bearing L1210 leukemia that survived after 30 days, after administration of 67 […] compound. Type of assay: functional. In short, it runs like this: as §1
The test system of assay [17] is Mus musculus. The experiment in a line: Increase in life span of mice bearing L1210 leukemia after administration of 45 […] compound. Type of assay: functional. In short, it runs like this: as §1
The subject of assay [18] is Mus musculus. The assay can be described thus: Weight change in mice bearing L1210 leukemia after administration of 67 […] compound. Format: functional.
The test system of assay [19] is Mus musculus. The experiment in a line: Weight change in mice bearing L1210 leukemia after administration of 100 […] compound. Type of assay: functional.
Assay [20] relates to Mus musculus. The assay can be described thus: Number of mice surviving on day 180 treated with 100 […] compound; 5/8. Type of assay: functional, organism-based.
In assay [21] the test system is Mus musculus. The assay can be described thus: Number of mice bearing L1210 leukemia that survived after 30 days, after administration of 100 […] compound. Format: functional. In short, it runs like this:
as §1

For assay [22], the system named is Mus musculus. The experiment in a line: Number of mice surviving on day 180 treated with 100 […] compound; 8/8. Format: functional, organism-based.
In assay [23] the test system is Mus musculus. The assay can be described thus: Days until first mouse died treated with 100 […] compound; no death. Format: functional, organism-based.

SMILES strings stand for the structures.

Consider `CC(=O)Nc1ccc2oc(C(=O)Nc3ccc4[nH]c(C(=O)N5C[C@@H](CCl)c6c5cc(O)c5ccccc65)cc4c3)cc2c1`, for which the increase in lifespan (ILS) (commonly the gain in survival time of treated over control animals, in per cent) at 42 mg/kg in the assay on Mus musculus [1] was found to be 67%. The figures for the Survivors in the assay on Mus musculus [2], in the assay on Mus musculus [4] and in the assay on Mus musculus [8] were 0, 1 and 0, respectively. Besides, the Weight change in the assay with Mus musculus [3] is given as -7%; with Mus musculus [9] it was 12%; in the assay with Mus musculus [10], -18%. Also, the Days in the assay with Mus musculus [5] turned out to be 8. Further, the No. of mice result in the assay with Mus musculus [6] is recorded as “Mice surviving 4/8”. The ILS at 25 mg/kg in the assay with Mus musculus [7] amounted to 120%. For the same compound, in the assay on L1210, half-maximal inhibition (IC50) required 0.65 nM. Also, the ILS result in the assay on Mus musculus [11] is “Toxic”.

In the case of `CC(=O)Nc1ccc2[nH]c(C(=O)Nc3ccc4[nH]c(C(=O)N5CC(CCl)c6c5cc(O)c5ccccc65)cc4c3)cc2c1` (racemic), in the assay with L1210, inhibition was half-maximal at 2.5 nM (IC50).

For the compound `COc1ccc2[nH]c(C(=O)Nc3ccc4[nH]c(C(=O)N5CC(CCl)c6c5cc(O)c5ccccc65)cc4c3)cc2c1` (racemic), the Days with Mus musculus [5] turned out to be 35. This compound also returned an ILS at 100 mg/kg with Mus musculus [12] of 53%. Besides, the Weight change with Mus musculus [13] is 2%; in the assay on Mus musculus [18], 3%; with Mus musculus [19] it was -15%. For the same compound, the Survivors with Mus musculus [14], with Mus musculus [16] and in the assay with Mus musculus [21] was 0 in each case. The ILS at 67 mg/kg in the assay with Mus musculus [15] worked out at 93%. In addition, the IC50 (in general, the concentration at which inhibition is half-maximal) in the assay with L1210 turned out to be 5.7 nM. This compound gave an ILS at 45 mg/kg in the assay on Mus musculus [17] of 93%. Further, the No. of mice result in the assay with Mus musculus [20] is given as “Mice surviving 5/8”.

The compound `O=C(Nc1ccc2[nH]c(C(=O)N3CC(CCl)c4c3cc(O)c3ccccc43)cc2c1)c1cc2cc([N+](=O)[O-])ccc2o1` (racemic) came in with an ILS at 100 mg/kg in the assay with Mus musculus [12] of 173%. The No. of mice entry in the assay with Mus musculus [22] is “Mice surviving 8/8”. In addition, the Weight change with Mus musculus [13] is 2%; with Mus musculus [18], -2%; with Mus musculus [19], -5%. Further, the Survivors in the assay with Mus musculus [14], in the assay on Mus musculus [16] and with Mus musculus [21] was 0 each time. In addition, in the assay on Mus musculus [15], the ILS at 67 mg/kg stood at 147%. The compound further yielded an IC50 in the assay on L1210 of 0.44 nM. Also, the Days result in the assay on Mus musculus [23] was “No death”. The compound also displayed an increase in lifespan (ILS) at 45 mg/kg in the assay with Mus musculus [17] of 120%.

For `O=C(Nc1ccc2[nH]c(C(=O)N3CC(CCl)c4c3cc(O)c3ccccc43)cc2c1)c1cc2cc(F)ccc2[nH]1` (racemic), the ILS at 100 mg/kg in the assay with Mus musculus [12] worked out at 158%. Besides, in the assay on Mus musculus [22], the No. of mice result is on record as “Mice surviving 8/8”. Moreover, the Weight change in the assay with Mus musculus [13] is given as 2%; in the assay with Mus musculus [18] it was -2%; with Mus musculus [19] it was -7%. The Survivors with Mus musculus [14], in the assay on Mus musculus [16] and in the assay on Mus musculus [21] was 0 in each case. In the assay with Mus musculus [15], this compound gave an ILS at 67 mg/kg of 160%. The compound further displayed an IC50 in the assay on L1210 of 0.29 nM. For the same compound, the Days entry with Mus musculus [23] is “No death”. The same compound gave an ILS at 45 mg/kg in the assay with Mus musculus [17] of 137%.

The values are drawn from ChEMBL document CHEMBL1136807, “CC-1065 analogues bearing different DNA-binding subunits: synthesis, antitumor activity, and preliminary toxicity study” (J Med Chem, 2003).
